# Source: PubChem BioAssay (several laboratories)
# Many of the other results were omitted from the sample, so hits are more common in it than they were.
# Hep lipid drop – modulators of hepatic lipid droplet formation; inhibition, % at 6.5 µM; 240,000 compounds, 0.4% hits; AML12 mouse hepatocytes, oleate lipid droplets, BODIPY imaging; AID 1656;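 active means lipid droplet intensity inhibited by at least 50%, with more than 500 cells counted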
#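 material = mouse AML12 hepatocyte cell line, fixed after treatment | also added = 100 µM oleic acid challenge | doses = compound at 6.5 µM only | schedule = overnight exposure | technique = Image-based BODIPY and DAPI two-channel analysis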
# Lmaj promast – Leishmania major promastigote growth inhibition; Leishmania major promastigotes, resazurin fluorescence viability; inhibition, % at 10 µM; 200,000 compounds, 9% hits; in the data active means inhibition above about 50%;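 further: promastigotes grown with compound for 44 hours at 28 °C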
# T cruzi inh – T. cruzi replication inhibition | 300,000 compounds, 1.4% hits | inhibition, % (concentration not given with the values) | T. cruzi beta-gal in NIH3T3, luminescence, 90 h;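 active means mean inhibition across valid replicates above about 55%, limit read from the data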;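 further: signal also drops with host cell toxicity which is not excluded here; 0% = plate median of DMSO wells and 100% = zero luminescence signal; higher percent means less beta-gal luminescence so fewer parasites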
#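 System: NIH/3T3 fibroblasts plus reporter T. cruzi. Medium: DMEM plus 2% FBS. Probe or stimulus: 5000 reporter trypomastigotes per well. Compound: single 50 nL compound addition per well in DMSO. Incubation: co-culture of at least 90 h after 3 h attachment. Detection: GalScreen β-gal luminescence, detergent lysis, 60 min. Evaluation: parasite load inhibition, %.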
# MPTP block – inhibitors of mitochondrial permeability transition pore. inhibition, % at 10 µM. isolated mouse mitochondria, Ca2+ swelling absorbance, 30 min. 360,000 compounds, 1.4% hits;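 active means inhibition of 50% or more, scaled per plate between neutral and stimulator controls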;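 further: 0% = DMSO wells given calcium and 100% = 1 mM EGTA wells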
# DTT redox prof – compounds producing H2O2 with reducing agent – biochemical, NIH compound library profiling, artefact control for MLSCN library redox annotation, primary screen. DTT-dependent redox cycling H2O2, phenol red/HRP absorbance; 100% = 100 µM peroxide control, 0% = buffer. activation, % at 10 µM. 200,000 compounds, 0.03% hits. AID 878;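 active means activation of at least 50% relative to the plate's high and low controls in the primary single-dose screen; inactive means activation below 50%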;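 further: compound incubated with DTT at 0.8 mM final as the reducing agent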
# Rh123 counter – mitochondrial membrane potential, counter-screen | AID 624504 | inhibition, % at 10 µM | 5,000 compounds, 78% hits | shares compounds with MPTP block | isolated mitochondria, Rhodamine 123 fluorescence; in the data active means inhibition above about 22%;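 further: 0% = DMSO vehicle and 100% = positive control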
# MPTP swell DR – dose response confirmation of mitochondrial permeability transition pore inhibitors. shares compounds with MPTP block. isolated mitochondria swelling, absorbance. 780 compounds, 58% hits. IC50, µM; in the data active means IC50 below about 20 µM
# MPTP cs DR – MPTP inhibitor counter-screen activity, dose response; shares compounds with MPTP block; isolated mitochondria counterscreen, fluorescence read-out; IC50, µM; 780 compounds, 49% hits; AID 651564; in the data active means IC50 below about 80 µM
# Active calls of the source: *; · = no result shown; ! = repeats disagree.
SMILES,Hep lipid drop,Lmaj promast,T cruzi inh,MPTP block,DTT redox prof,Rh123 counter,others
Cc1ccc(S(=O)(=O)NC(=O)Nc2cccc([N+](=O)[O-])c2)cc1,4,·,-2,2,·,·,
O=C(OCC(=O)N1CCCC1=O)c1ccc(O)cc1O,·,·,-4,-1,·,·,
Brc1ccc(N/N=C(/N=Nc2nn[nH]n2)c2ccccc2)cc1,3,-1,-28,85*,4,30*,
CCOC(=O)c1c(C)nc2sc(C(=O)Nc3ccc(OC)cc3)c(N)c2c1-c1ccc(OC)cc1,-11,21,29,1,1,·,
NC(=O)c1ccc[n+](CC(=O)c2ccc(F)cc2)c1,3,·,13,1,·,·,
CCOC(=O)C1(CCOc2ccccc2)CCN(Cc2ccc(COC)o2)CC1,-2,66*,-16,61*,-1,3,MPTP swell DR=19*;MPTP cs DR=37*
CC(C)(C)n1ncc(Oc2ccccc2[N+](=O)[O-])c(Cl)c1=O,-12,-7,-32,86*,0,34*,
O=S(=O)(c1cnc(Cl)c(Cl)c1)N1CCN(c2ncccn2)CC1,13,·,1,2,·,·,
O=C(c1cc2sccc2n1Cc1ccccc1)N1CCN(c2nc3ccccc3s2)CC1,·,12,44,102*,4,102*,
CCCn1c(SCC(=O)NCc2ccc(OC)cc2)n[nH]c1=O,7,-8,-11,-1,-1,·,
Cc1cccc(N(O)C(=O)Nc2cccc(Cl)c2)c1,-1,·,1,64*,·,84*,
O=[N+]([O-])c1ccc(O)c(/C=N/NC(=S)Nc2ccc(Cl)cc2Cl)c1,-33,·,44,96*,·,47*,
Cc1cc(C(=O)CN2C(=O)C(=O)N(C3CCCC3)C2=O)c(C)n1CCc1ccc(F)cc1,·,·,·,-1,·,·,
CCOc1ccc(S(=O)(=O)N2CCCCC2)cc1NS(=O)(=O)c1cccs1,·,·,·,-1,·,·,
COc1ccc(CCNc2nc(Cl)nc(NC(C)(C)CO)n2)cc1OC,-15,·,5,0,·,·,
CC(CNC(=O)COc1ccccc1)OC(=O)Nc1ccc(Cl)c(Cl)c1 (stereo not drawn),-36,2,-4,89*,3,88*,
O=[N+]([O-])c1cccc(N=Nc2ccc(O)cc2O)c1,·,·,·,84*,·,73*,
COc1ccc(C)c2sc(N(CCCN(C)C)C(=O)CS(=O)(=O)c3ccc(F)cc3)nc12,·,·,14,85*,·,-18,MPTP swell DR=5.7*;MPTP cs DR=>80
O=C(Nc1ccc(Oc2cccc(C(F)(F)F)c2)nc1)c1cccs1,0,·,11,50*,·,57*,
COC(=O)/C(=C\Nc1ccc(Cl)c2ccccc12)c1ncc(C(F)(F)F)cc1Cl,9,6,7,8,1,·,
Fc1ccc(NC(=S)NNc2ncc(C(F)(F)F)cc2Cl)c(F)c1,-84,9,-6,94*,-1,94*,
N/C(=N\OC(=O)c1cnn(-c2ccccc2)c1C(F)(F)F)c1ccc(C(F)(F)F)cc1,-17,·,-12,2,·,·,
COc1ccc(Br)cc1CN(C)CC(O)COc1ccc(Br)cc1 (stereo not drawn),-2,·,41,80*,·,-1,MPTP swell DR=18*;MPTP cs DR=42*
O=C(/C=C/c1ccccc1)N1CCOCC1,30,·,-14,0,·,·,
COc1cc(CNCc2ccc(SC)cc2)cc(OC)c1,6,35,-22,56*,0,16,MPTP swell DR=11*;MPTP cs DR=18*
SMILES,Hep lipid drop,Lmaj promast,T cruzi inh,MPTP block,DTT redox prof,Rh123 counter,others
O=C(N/N=C\c1c(O)ccc2ccccc12)c1ccc(S(=O)(=O)N2CCCCC2)cc1,-18,100*,58*,95*,0,70*,
COc1cccc(N2CCc3c(C)nc4ccc(Cl)cc4c32)c1,-13,·,19,-1,·,·,
COc1ccc(Br)cc1C(=O)Nc1ccc(NC(=O)c2ccco2)cc1,-3,-1,8,-17,2,·,
Cc1ccc(CNC(=O)CC(C)S(=O)(=O)c2ccc3c(c2)NC(=O)C(C)S3)cc1 (stereo not drawn),-12,·,8,-2,·,·,
Cc1c(Cl)cccc1NC(=S)NC1CCN(C(C)C)CC1,8,36,24,-1,0,·,
Oc1cc2ccccc2cc1-c1n[nH]c(=S)o1,·,-11,-12,96*,2,71*,
CCN(Cc1ccccc1)S(=O)(=O)c1ccc(C(=O)N(CCCN(C)C)c2nc3c(C)c(C)ccc3s2)cc1,·,·,60*,82*,·,-15,
O=C1c2cc(O)cc(O)c2C(=O)c2c1cc(O)c([C@@H](CO)CCO)c2O,·,·,-7,5,·,·,
CC1CCN(S(=O)(=O)c2nnc(NC(=O)c3cccc([N+](=O)[O-])c3)s2)CC1,3,·,3,82*,·,42*,
CC(C)Cn1c(N)c(C(=O)COC(=O)CC23CC4CC(CC(C4)C2)C3)c(=O)n(C)c1=O,-14,98*,21,81*,0,116*,
O=C(C=Cc1ccco1)c1ccc([N+](=O)[O-])cc1,·,·,·,0,·,·,
CCOC(=O)N(C)C[C@@H]1OCc2ccccc2-c2c(n(C)c3ccccc23)C(=O)N([C@H](C)CO)C[C@H]1C,·,·,·,1,·,·,
CCCSc1nsc(NC(=O)Nc2ccc(F)cc2F)n1,-9,·,13,97*,·,85*,
CCc1nc(CN2CCN(c3cc(C(F)(F)F)ccn3)CC2)c(C)[nH]1,21,·,14,14,·,·,
CC1(C)CCC(=O)N2CC[C@H]3C[C@H](OC(=O)Nc4ccc(Br)cc4)C[C@@H]1[C@H]32,5,·,-5,69*,·,87*,
CN1CCN(C(=O)C2=C[C@H](c3ccccc3)C[C@H](OCc3ccc(CO)cc3)O2)CC1,-2,-11,-1,0,0,·,
Cc1cccc2cc(/C=N/NC(=O)c3ccccc3O)c(Cl)nc12,-8,-10,1,91*,0,80*,
Cc1ccc(S(=O)(=O)NCCC(=O)N2CCC(Cc3ccccc3)CC2)cc1,·,·,7,0,·,·,
CCCN(CCC)C(=O)c1cn(CC)c2ccc(S(=O)(=O)N3CCCCC3)cc2c1=O,5,·,0,0,·,·,
CNC(=O)OCc1nc(SC2CCCCO2)n(C)c1COC(=O)NC (stereo not drawn),·,·,·,-2,·,·,
Cc1ccc(NC(=O)CN(C)C(=O)Cc2c[nH]c3ccccc23)cc1,·,·,·,-1,·,·,
CC(C)c1ccc(OCC(=O)Nc2ccncc2)cc1,·,·,-1,74*,·,71*,
COCCOC(=O)c1c(C)oc2ccc(O)c(CN3CCC(C)CC3)c12,·,-5,4,1,0,·,
Cc1ccc(C)c(OCC(=O)Nc2nonc2NC(=O)COc2cc(C)ccc2C)c1,-4,-1,-24,90*,2,84*,
Cc1nc2ccc(C(=O)NCCc3c[nH]c4ccccc34)cn2c1N(C)C(=O)CCc1ccccc1,·,·,·,6,·,·,
Cc1ccc(Nc2ccc([N+](=O)[O-])cn2)cc1Cl,-14,·,18,75*,·,69*,
COCCNC(=O)C1(C)CCCN(C(=O)c2ccc3c(c2)CCO3)C1 (stereo not drawn),·,·,·,0,·,·,
CCCn1c(=N)c(S(=O)(=O)c2ccccc2)cc2c(=O)n3cccc(C)c3nc21,0,·,32,0,·,·,
